Data as given in ChEMBL document CHEMBL5030552, “Computational Design of Potent D-Peptide Inhibitors of SARS-CoV-2” (J Med Chem, 2021).

What was measured:
[1] = target: Spike glycoprotein (Severe acute respiratory syndrome coronavirus 2, UniProt P0DTC2); assay: Binding affinity to SARS-CoV-2 spike protein receptor-binding domain by biolayer interferometry (BLI) assay
In short: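 BLI was run at 25 °C with shaking at 1000 rpm. His-tagged RBD (200 nM) was loaded on Ni-NTA sensors, then peptides were applied at several concentrations, and dissociation was read in baseline wells. Signals were referenced against His-tagged SUMO and RBD-only sensors. Subtracted curves were fitted for ka, kd and Kd.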

[2] = test system: SARS-CoV-2; assay: Antiviral activity against SARS-CoV-2 assessed as neutralization viral infection in Vero cells by measuring cytopathic effect incubated for 4 days by crystal violet staining based assay; format: functional, organism-based; conditions: Severe acute respiratory syndrome coronavirus 2, Vero, 96 h
[3] = test system: Vero; assay: Cytotoxicity against African green monkey Vero cells assessed as viable cells measured by MTS assay; format: cell-based; conditions: chlorocebus sabaeus
In short: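 Vero cells (1.5 × 10⁴/well, 24 h growth) were exposed in the neutralization-assay format without virus. Peptides were twofold-diluted from 100 to 0.1953 μM from DMSO stocks diluted in PBS. Viability was read with MTS.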

[4] = Stability of the compound in proteinase K (unknown origin) in presence of serum assessed as loss of peptide measured after 2.5 hr; format: ADME; conditions: read-out: Drug degradation

CC[C@@H](C)[C@@H](N)C(=O)N[C@H](CC(N)=O)C(=O)N[C@H](CCC(N)=O)C(=O)N[C@H](Cc1ccc(O)cc1)C(=O)N[C@H](CCSC)C(=O)N[C@H](CCC(=O)O)C(=O)N[C@H](CCC(=O)O)C(=O)N[C@@H](C(=O)N[C@H](CCC(=O)O)C(=O)N[C@H](Cc1cnc[nH]1)C(=O)N[C@H](C)C(=O)N[C@H](C)C(=O)N[C@H](CO)C(=O)N[C@H](CCCNC(=N)N)C(=O)N[C@H](Cc1ccccc1)C(=O)N[C@H](C)C(=O)N[C@H](Cc1ccc(O)cc1)C(=O)N[C@H](Cc1ccccc1)C(=O)N[C@H](Cc1ccccc1)C(=O)N[C@H](Cc1ccc(O)cc1)C(=O)N[C@H](CCC(N)=O)C(=O)N[C@H](Cc1cnc[nH]1)C(=O)N[C@H](CC(C)C)C(=O)N[C@H](C)C(=O)O)[C@H](C)CC
Kd [1]: 105 nM

CC[C@@H](C)[C@@H](NC(=O)CNC(=O)[C@@H](CC(C)C)NC(=O)CNC(=O)[C@@H](CCCCN)NC(=O)CNC(=O)[C@@H](CC(=O)O)NC(=O)[C@@H](Cc1ccccc1)NC(=O)[C@H](N)CCCNC(=N)N)C(=O)N[C@H](Cc1ccc(O)cc1)C(=O)N[C@H](CCC(N)=O)C(=O)N[C@H](Cc1ccc(O)cc1)C(=O)N[C@H](CCSC)C(=O)N[C@H](CCC(=O)O)C(=O)N[C@H](CCC(=O)O)C(=O)N[C@@H](C(=O)N[C@H](CCC(=O)O)C(=O)N[C@H](Cc1cnc[nH]1)C(=O)N[C@H](C)C(=O)N[C@H](C)C(=O)N[C@H](CO)C(=O)N[C@H](CCCNC(=N)N)C(=O)N[C@H](Cc1ccccc1)C(=O)N[C@H](C)C(=O)N[C@H](Cc1ccc(O)cc1)C(=O)N[C@H](Cc1ccccc1)C(=O)N[C@H](Cc1ccccc1)C(=O)N[C@H](Cc1ccc(O)cc1)C(=O)N[C@H](CCC(N)=O)C(=O)N[C@H](Cc1cnc[nH]1)C(=O)N[C@H](CC(C)C)C(=O)N[C@H](C)C(=O)O)[C@H](C)CC
Kd [1]: 29 nM | IC50 [2]: 5760 nM | Activity [3]: Non-Toxic | metabolised at 2.5 h [4]: 87.5%

CC[C@@H](C)[C@@H](NC(=O)[C@@H](Cc1cnc[nH]1)NC(=O)[C@H](NC(=O)[C@@H](CCC(=O)O)NC(=O)[C@@H](CCC(=O)O)NC(=O)[C@@H](CCSC)NC(=O)[C@@H](CC(C)C)NC(=O)[C@@H](C)NC(=O)[C@@H](Cc1ccc(O)cc1)NC(=O)[C@@H](CC(C)C)NC(=O)[C@@H](C)NC(=O)[C@H](NC(=O)[C@@H](CCC(N)=O)NC(=O)[C@H](N)CC(C)C)[C@H](C)O)[C@H](C)CC)C(=O)N[C@H](C)C(=O)N[C@H](C)C(=O)N[C@H](CC(C)C)C(=O)N[C@H](CCC(=O)O)C(=O)N[C@H](CCCCN)C(=O)N[C@@H](C(=O)N[C@H](Cc1c[nH]c2ccccc12)C(=O)N[C@@H](C(=O)N[C@H](C)C(=O)N[C@H](CC(C)C)C(=O)N[C@H](CCCNC(=N)N)C(=O)N[C@H](Cc1cnc[nH]1)C(=O)N[C@H](CCC(N)=O)C(=O)N[C@H](Cc1ccc(O)cc1)C(=O)N[C@@H](C(=O)O)[C@H](C)O)[C@H](C)O)[C@H](C)O
Kd [1]: 31 nM | IC50 [2]: 6560 nM | Activity [3]: Non-Toxic | metabolised at 2.5 h [4]: 82.9%
